Results on three molecules are retold here after ChEMBL document CHEMBL1152597, “Push-pull benzothiazole derivatives as probes for detecting beta-amyloid plaques in Alzheimer's brains” (Bioorg Med Chem, 2009).

Active and inactive are the calls of the source. No cut-off for these calls is given here.

Experiment [1] can be described thus: Inhibition of amyloid beta (1-42) aggregation by thioflavin T competition binding experiment.
The species entered for experiment [2] is Mus musculus. Nature of the experiment: Binding affinity to beta-amyloid plaques in Alzheimer's disease Tg2576 mouse brain by thioflavin S staining. Type of experiment: tissue-based. In outline:
(§1)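 Tg2576 (female, 27-month-old) and wild-type (female, 27-month-old) mouse brains were cut into 10 µm serial sections. Sections were incubated 10 min with probe in 50% EtOH, washed twice for 1 min in 50% EtOH and examined by fluorescence microscopy. Serial sections were counterstained with thioflavin S to confirm plaques.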

The target in experiment [3] is Amyloid-beta precursor protein (Homo sapiens) (UniProt P05067). Nature of the experiment: Binding affinity to beta-amyloid plaques in normal patient brain section by immunohistochemical staining. In outline: (§2)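 Probe staining was done on 5 µm sections of temporal cortex from AD brain and from adult normal brain, read by fluorescence microscopy. Serial sections were immunostained with anti-Aβ antibodies to compare the plaque staining pattern.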

The species entered for experiment [4] is Mus musculus. Description: Binding affinity to beta-amyloid plaques in wild type mouse assessed as accumulation in brain by thioflavin S staining. Format: tissue-based. The method, boiled down: as §1
In experiment [5] the target is Amyloid-beta precursor protein (Homo sapiens) (UniProt P05067). Nature of the experiment: Binding affinity to beta-amyloid plaques in Alzheimer's disease patient temporal cortex by immunohistochemical staining. Format: tissue-based. In outline: as §2

Sequence of Amyloid-beta precursor protein (Homo sapiens) (P05067 whole entry): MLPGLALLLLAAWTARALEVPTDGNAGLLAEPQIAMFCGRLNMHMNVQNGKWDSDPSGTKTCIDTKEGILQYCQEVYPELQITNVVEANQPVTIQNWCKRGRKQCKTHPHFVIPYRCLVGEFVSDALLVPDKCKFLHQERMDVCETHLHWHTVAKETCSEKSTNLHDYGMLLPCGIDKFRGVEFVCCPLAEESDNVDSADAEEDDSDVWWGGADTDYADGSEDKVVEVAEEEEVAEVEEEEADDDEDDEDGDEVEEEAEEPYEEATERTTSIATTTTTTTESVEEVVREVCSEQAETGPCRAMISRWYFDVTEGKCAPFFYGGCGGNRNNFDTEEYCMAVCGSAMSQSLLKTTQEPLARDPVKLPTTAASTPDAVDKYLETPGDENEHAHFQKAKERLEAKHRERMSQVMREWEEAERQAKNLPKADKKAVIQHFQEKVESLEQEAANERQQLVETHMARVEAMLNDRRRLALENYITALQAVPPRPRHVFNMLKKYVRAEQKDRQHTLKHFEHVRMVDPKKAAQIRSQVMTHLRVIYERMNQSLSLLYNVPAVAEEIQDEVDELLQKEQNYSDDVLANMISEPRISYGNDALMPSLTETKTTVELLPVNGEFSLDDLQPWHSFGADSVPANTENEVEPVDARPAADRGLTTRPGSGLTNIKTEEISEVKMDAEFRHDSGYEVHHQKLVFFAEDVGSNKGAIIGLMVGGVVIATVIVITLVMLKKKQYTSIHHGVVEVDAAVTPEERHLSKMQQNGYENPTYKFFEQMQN

In experiment [1], `[11CH3]Nc1ccc(-c2nc3ccc(O)cc3s2)cc1` [PITTSBURGH COMPOUND B] came in with an IC50 of 670 nM.
On to `CN(C)c1ccc2nc(C=C(C#N)C#N)sc2c1`, for which the outcome in experiment [2] and in experiment [5] was Active. In addition, the result in experiment [3] and in experiment [4] was inactive. This molecule also gave an IC50 in experiment [1] of 120 nM.
As for `CN(C)c1ccc2nc(/C=C/c3ccc(C=C(C#N)C#N)cc3)sc2c1`, the result in experiment [2] and in experiment [5] was Active. Further, the result in experiment [3] and in experiment [4] was inactive. Besides, the IC50 in experiment [1] worked out at 110 nM.
